# Biological target: T1, Inhibitor of nuclear factor kappa-B kinase subunit beta (Homo sapiens, UniProt O14920)
# T1 sequence (O14920 whole entry): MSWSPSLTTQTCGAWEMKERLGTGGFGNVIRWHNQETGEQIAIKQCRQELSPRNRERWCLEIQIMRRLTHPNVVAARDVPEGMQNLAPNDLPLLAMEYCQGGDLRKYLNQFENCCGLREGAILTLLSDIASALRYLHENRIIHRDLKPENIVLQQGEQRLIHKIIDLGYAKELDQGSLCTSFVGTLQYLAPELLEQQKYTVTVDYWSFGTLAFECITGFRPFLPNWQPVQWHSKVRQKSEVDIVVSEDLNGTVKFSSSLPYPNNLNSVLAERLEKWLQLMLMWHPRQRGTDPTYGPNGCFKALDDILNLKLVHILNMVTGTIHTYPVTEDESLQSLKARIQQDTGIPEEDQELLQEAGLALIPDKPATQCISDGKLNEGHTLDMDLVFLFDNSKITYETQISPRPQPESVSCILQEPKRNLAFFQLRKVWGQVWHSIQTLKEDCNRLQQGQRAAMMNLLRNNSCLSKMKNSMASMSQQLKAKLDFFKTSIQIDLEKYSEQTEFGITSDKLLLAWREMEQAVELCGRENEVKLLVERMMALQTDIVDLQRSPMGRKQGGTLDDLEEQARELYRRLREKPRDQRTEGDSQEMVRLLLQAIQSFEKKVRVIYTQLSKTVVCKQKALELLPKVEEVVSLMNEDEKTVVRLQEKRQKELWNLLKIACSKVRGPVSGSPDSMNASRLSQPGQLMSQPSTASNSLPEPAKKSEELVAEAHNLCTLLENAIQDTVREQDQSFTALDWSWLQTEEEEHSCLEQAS
# Assay: Inhibition of FLAG-tagged human recombinant IKKbeta phosphorylation expressed in baculovirus infected insect Sf9 cells after 1 hr by luminescence assay
# Outline: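 Reaction run 1 h at room temperature in 25 mmol/l HEPES pH 7.5, 10 mmol/l Mg acetate, DTT, 0.01% BSA and 0.01% Tween20, with 500 nmol ATP and GST-IκBα substrate. Kinase-Glo added, 10 min, luminescence from remaining ATP measured.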
row,SMILES,IC50 [µM]
1,CC(C)=CC(=O)O[C@@H]1CC(C)(C)C[C@H]2C3=CC[C@@H]4[C@@]5(C)CC[C@H](OC(=O)/C=C/c6ccccc6)C(C)(C)[C@@H]5CC[C@@]4(C)[C@]3(C)CC[C@@]12C(=O)O,0.94
2,C/C=C(\C)C(=O)O[C@@H]1CC(C)(C)C[C@H]2C3=CC[C@@H]4[C@@]5(C)CC[C@H](OC(=O)/C=C/c6ccccc6)C(C)(C)[C@@H]5CC[C@@]4(C)[C@]3(C)CC[C@@]12C(=O)O,1.2
3,C/C=C(\C)C(=O)O[C@@H]1CC(C)(C)C[C@H]2C3=CC[C@@H]4[C@@]5(C)CC[C@H](O)C(C)(C)[C@@H]5CC[C@@]4(C)[C@]3(C)CC[C@@]12C(=O)O,2.62

# Reference: BindingDB's records for doi:10.1016/j.ejmech.2013.12.052 (Jaypee University of Information Technology, 2014)
